2 molecules from ChEMBL document CHEMBL1145465, “PhoU is a persistence switch involved in persister formation and tolerance to multiple antibiotics and stresses in Escherichia coli” (2007) can be followed below.

What all share (type): functional
Test [1] concerns Escherichia coli. The test can be described thus: Antibacterial activity against Escherichia coli K12 PhoU wild type W3110 assessed as cell count in stationary phase at 100 ug/ml after 1 day. A digest of the protocol: (§1)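 Log-phase or stationary-phase cultures exposed to ampicillin 100 μg/ml in MOPS minimal medium (pH 5.0) at 37°C without shaking, for 5 h up to 10 days. Aliquots were taken at each time point, washed in saline and plated on LB plates for viable CFU/ml.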

Test [2] deals with Escherichia coli. Briefly: Antibacterial activity against Escherichia coli K12 PhoU wild type W3110 assessed as cell count at 100 ug/ml.
For test [3], the system named is Escherichia coli. The test can be described thus: Antibacterial activity against Escherichia coli K12 mutant JHU313 containing plasmid PhoU after 16 hrs by serial dilution method. The following applies: K12, 16 h. A digest of the protocol:
(§2)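 Twofold serial antibiotic dilutions in LB broth were seeded with 10⁶–10⁷ bacteria/ml from log-phase culture and incubated 16 h at 37°C. MIC was taken as the lowest concentration with no visible growth. MBC was taken as the concentration giving a 100-fold CFU drop from the inoculum.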

Test [4] has as its system Escherichia coli. Briefly: Antibacterial activity against Escherichia coli K12 mutant JHU313 after 16 hrs by serial dilution method. The conditions noted are these: K12, 16 h. A digest of the protocol:
as §2

Test [5] relates to Escherichia coli. The test can be described thus: Antibacterial activity against Escherichia coli K12 PhoU wild type W3110 assessed as cell count in log phase at 100 ug/ml after 3 days. A digest of the protocol:
as §1

For test [6], the system named is Escherichia coli. The test can be described thus: Antibacterial activity against Escherichia coli K12 PhoU wild type W3110 after 16 hrs by serial dilution method. The conditions noted are these: K12, 16 h. A digest of the protocol:
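Serial twofold antibiotic dilutions in LB broth; log-phase inoculum 10⁶ to 10⁷ bacteria/ml; 16 h at 37°C. MIC was the lowest concentration with no visible growth. MBC was the concentration giving a 100-fold CFU drop below the seeded inoculum.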

For test [7], the system named is Escherichia coli. Briefly: Antibacterial activity against Escherichia coli K12 mutant JHU313 containing plasmid vector after 16 hrs by serial dilution method. The conditions noted are these: K12, 16 h. A digest of the protocol: as §2
For test [8], the system named is Escherichia coli. The test can be described thus: Antibacterial activity against Escherichia coli K12 mutant JHU313 containing plasmid vector at 1.5 ug/ml after 48 hrs by disc diffusion method. A digest of the protocol:
(§3)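 Kirby-Bauer disc assay: log-phase LB culture was spread on LB agar for confluent growth. 7-mm nitrocellulose discs were soaked in antibiotic at the listed concentration and placed on the agar. After 48 h at 37°C, the diameter of the inhibition zone was measured in mm.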
In general terms: In agar diffusion tests the substance spreads into inoculated agar from a disc or well.

In test [9] the test system is Escherichia coli. Briefly: Antibacterial activity against Escherichia coli K12 containing deletion deltaphoBR mutant assessed as cell count in stationary phase at 100 ug/ml after 5 hrs. A digest of the protocol:
(§4)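 Deletion mutants were made by the Datsenko–Wanner method. Log-phase or stationary-phase cultures were exposed to ampicillin at 100 μg/ml. CFU/ml was determined at the start and after 5, 24 and 72 h of exposure.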

Test [10] deals with Escherichia coli. Briefly: Antibacterial activity against Escherichia coli K12 containing deletion deltaphoB mutant assessed as cell count in log phase at 100 ug/ml after 5 hrs. A digest of the protocol:
as §4

Test [11] relates to Escherichia coli. The test can be described thus: Antibacterial activity against Escherichia coli K12 containing PhoU mutant assessed as cell count in log phase at 100 ug/ml after 5 hrs. A digest of the protocol:
(§5)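 Log-phase or stationary-phase cultures were exposed to ampicillin (100 μg/ml) or norfloxacin (3 μg/ml) in MOPS minimal medium, pH 5.0, at 37°C without shaking, for 5 h to 10 days. Aliquots were saline-washed and plated on LB for CFU/ml.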

For test [12], the system named is Escherichia coli. Briefly: Antibacterial activity against Escherichia coli K12 containing deletion deltaphoBR mutant assessed as cell count in stationary phase at 100 ug/ml after 72 hrs. A digest of the protocol:
as §4

Test [13] concerns Escherichia coli. The test can be described thus: Antibacterial activity against Escherichia coli K12 containing deletion deltaphoBR mutant assessed as cell count in stationary phase at 100 ug/ml after 24 hrs. A digest of the protocol:
as §4

Test [14] deals with Escherichia coli. The test can be described thus: Antibacterial activity against Escherichia coli K12 PhoU wild type W3110 at 100 ug/ml after 48 hrs by disc diffusion method. A digest of the protocol: (§6)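 Kirby-Bauer disc assay. Log-phase LB culture (10⁸ bacteria) was spread for confluent growth on LB agar. 7 mm nitrocellulose discs soaked in antibiotic at the listed concentrations were laid on the agar. Inhibition zone diameter (mm) was measured after 48 h at 37°C.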

Test [15] relates to Escherichia coli. The test can be described thus: Antibacterial activity against Escherichia coli K12 PhoU wild type W3110 assessed as cell count in log phase at 100 ug/ml after 5 days. A digest of the protocol: as §1
The test system of test [16] is Escherichia coli. Briefly: Antibacterial activity against Escherichia coli K12 containing deletion deltaphoB mutant assessed as cell count in stationary phase at 100 ug/ml after 5 hrs. A digest of the protocol:
as §4

Test [17] deals with Escherichia coli. Briefly: Antibacterial activity against Escherichia coli K12 PhoU wild type W3110 at 0.1 ug/ml after 48 hrs by disc diffusion method. A digest of the protocol:
as §6

In test [18] the test system is Escherichia coli. The test can be described thus: Antibacterial activity against Escherichia coli K12 containing deletion deltaphoU mutant assessed as cell count in stationary phase at 3 ug/ml after 3 days. A digest of the protocol:
(§7)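 Log-phase or stationary-phase cultures of the ΔphoU deletion mutant (Datsenko–Wanner construction) were exposed to norfloxacin 3 μg/ml in MOPS minimal medium, pH 5.0, at 37°C without shaking, for up to 10 days. Sampled aliquots were washed in saline and plated on LB agar for CFU/ml.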

The test system of test [19] is Escherichia coli. The test can be described thus: Antibacterial activity against Escherichia coli K12 mutant JHU313 containing plasmid vector at 0.5 ug/ml after 48 hrs by disc diffusion method. A digest of the protocol:
as §3

Test [20] deals with Escherichia coli. Briefly: Antibacterial activity against Escherichia coli K12 containing PhoU mutant assessed as cell count in stationary phase at 3 ug/ml after 10 days. A digest of the protocol: as §5
Test [21] concerns Escherichia coli. The test can be described thus: Antibacterial activity against Escherichia coli K12 containing deletion deltaphoU mutant assessed as cell count in log phase at 3 ug/ml after 1 week. A digest of the protocol: as §7
For test [22], the system named is Escherichia coli. The test can be described thus: Antibacterial activity against Escherichia coli K12 PhoU wild type W3110 assessed as cell count in stationary phase at 3 ug/ml after 5 hrs. A digest of the protocol: as §5
Test [23] has as its system Escherichia coli. Briefly: Antibacterial activity against Escherichia coli K12 containing PhoU mutant assessed as cell count in log phase at 3 ug/ml after 5 hrs. A digest of the protocol: as §5
In test [24] the test system is Escherichia coli. Briefly: Antibacterial activity against Escherichia coli K12 mutant JHU313 at 0.1 ug/ml after 48 hrs by disc diffusion method. A digest of the protocol: as §3
Test [25] deals with Escherichia coli. Briefly: Antibacterial activity against Escherichia coli K12 PhoU wild type W3110 assessed as cell count in log phase at 3 ug/ml after 5 hrs. A digest of the protocol:
as §5

Test [26] relates to Escherichia coli. Briefly: Antibacterial activity against Escherichia coli K12 containing PhoU mutant assessed as cell count in stationary phase at 3 ug/ml after 5 days. A digest of the protocol:
as §5

Test [27] deals with Escherichia coli. The test can be described thus: Antibacterial activity against Escherichia coli K12 containing PhoU mutant assessed as cell count in log phase at 3 ug/ml after 3 days. A digest of the protocol:
as §5

Test [28] relates to Escherichia coli. Briefly: Antibacterial activity against Escherichia coli K12 containing PhoU mutant assessed as cell count in stationary phase at 3 ug/ml after 3 days. A digest of the protocol: as §5
The test system of test [29] is Escherichia coli. The test can be described thus: Antibacterial activity against Escherichia coli K12 PhoU wild type W3110 at 0.5 ug/ml after 48 hrs by disc diffusion method. A digest of the protocol:
as §6

Test [30] relates to Escherichia coli. The test can be described thus: Antibacterial activity against Escherichia coli K12 PhoU wild type W3110 assessed as cell count in log phase at 3 ug/ml after 10 days. A digest of the protocol:
as §5

The test system of test [31] is Escherichia coli. The test can be described thus: Antibacterial activity against Escherichia coli K12 mutant JHU313 containing plasmid PhoU at 0.1 ug/ml after 48 hrs by disc diffusion method. A digest of the protocol:
as §3

Test [32] has as its system Escherichia coli. The test can be described thus: Antibacterial activity against Escherichia coli K12 containing deletion deltaphoU mutant assessed as cell count in stationary phase at 3 ug/ml after 1 week. A digest of the protocol: as §7

In brackets after ≈: the same amount, converted by molar mass.

Turning to `CC1(C)S[C@@H]2[C@H](NC(=O)[C@H](N)c3ccccc3)C(=O)N2[C@H]1C(=O)O` [AMPICILLIN], the CFU with Escherichia coli [1] was 2 10^9/ml; with Escherichia coli [2], 5 10^7/ml; in the test on Escherichia coli [5] it was 0 mL⁻¹; with Escherichia coli [9] it was 3 10^9/ml; with Escherichia coli [10] it was 6 10^3/ml; with Escherichia coli [11], 20 mL⁻¹. Besides, the CFU in the test on Escherichia coli [12] is 2 10^8/ml; in the test with Escherichia coli [13], 1.7 10^9/ml; in the test with Escherichia coli [15], 0 mL⁻¹; with Escherichia coli [16], 4 10^9/ml. Besides, the MBC (in general, the lowest tested concentration that kills the bacteria rather than only halting them) against Escherichia coli [3] came out at 12.5 µg/mL (≈ 35.8 µM); against Escherichia coli [4], 6.25 µg/mL (≈ 17.9 µM); in the test on Escherichia coli [6] it was 12.5 µg/mL (≈ 35.8 µM); in the test on Escherichia coli [7], 6.25 µg/mL (≈ 17.9 µM). The MIC (commonly the smallest concentration in the dilution series that meets the test's criterion for growth inhibition) worked out at 3.1 µg/mL (≈ 8.87 µM) in the test on Escherichia coli [3], 1.5 µg/mL (≈ 4.29 µM) with Escherichia coli [4], 3.1 µg/mL (≈ 8.87 µM) in the test on Escherichia coli [6] and 1.5 µg/mL (≈ 4.29 µM) with Escherichia coli [7]. Also, the inhibition zone (IZ) in the test on Escherichia coli [8] came out at 27 mm; in the test on Escherichia coli [14], 35 mm.

As to `CCn1cc(C(=O)O)c(=O)c2cc(F)c(N3CCNCC3)cc21` [NORFLOXACIN], the inhibition zone (IZ) with Escherichia coli [17] amounted to 24 mm; in the test with Escherichia coli [19], 35 mm; in the test on Escherichia coli [24] it was 28 mm; with Escherichia coli [29] it was 27 mm; in the test on Escherichia coli [31] it was 27 mm. The CFU in the test on Escherichia coli [18] was 3 10^5/ml; in the test with Escherichia coli [20], 0 mL⁻¹; with Escherichia coli [21] it was 0 mL⁻¹; in the test on Escherichia coli [22] it was 5 10^9/ml; in the test on Escherichia coli [23], 2 10^7/ml; with Escherichia coli [25] it was 1 10^8/ml. The CFU in the test with Escherichia coli [26] is 0 mL⁻¹; with Escherichia coli [27], 0 mL⁻¹; with Escherichia coli [28], 2 10^5/ml; in the test with Escherichia coli [30] it was 0 mL⁻¹; in the test with Escherichia coli [32], 0 mL⁻¹. Moreover, the MBC amounted to 1 µg/mL (≈ 3.13 µM) with Escherichia coli [3], 0.5 µg/mL (≈ 1.57 µM) in the test with Escherichia coli [4], 1 µg/mL (≈ 3.13 µM) against Escherichia coli [6] and 0.5 µg/mL (≈ 1.57 µM) with Escherichia coli [7]. For the same molecule, the minimum inhibitory concentration (MIC) with Escherichia coli [3] stood at 0.5 µg/mL (≈ 1.57 µM); against Escherichia coli [4] it was 0.125 µg/mL (≈ 0.391 µM); against Escherichia coli [6], 0.5 µg/mL (≈ 1.57 µM); with Escherichia coli [7] it was 0.125 µg/mL (≈ 0.391 µM).
